Reference: ChEMBL document CHEMBL1649458, “Antibiotic resistance in Pseudomonas aeruginosa strains with increased mutation frequency due to inactivation of the DNA oxidative repair system” (2009)
≈ marks a conversion by molar mass, not a printed value. Calls of active or inactive are those of the source. The rule behind the calls is not given here.

Experiments:
[1] = test system: Pseudomonas aeruginosa; assay: Antimicrobial activity against Pseudomonas aeruginosa PAO1 harboring DNA oxidative repair system deltamutT::Gm mutant gene by Etest; assay type: functional
Method in brief: (§1)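 MICs by Etest per manufacturer's instructions on P. aeruginosa strains grown in LB; plates incubated at 37°C.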

[2] = test system: Pseudomonas aeruginosa; assay: Antimicrobial activity against Pseudomonas aeruginosa PAO1 harboring DNA oxidative repair system deltamutY::Gm mutant gene assessed as doubling time; assay type: functional
Method in brief: (§2)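 Overnight LB cultures adjusted to OD600 0.01 and grown at 37°C; OD600 read every 20 min to stationary phase. Doubling time taken from the slope of the exponential phase on a semilog plot; mean ± SD of three individual cultures.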

[3] = test system: Pseudomonas aeruginosa; assay: Antimicrobial activity against Pseudomonas aeruginosa PAO1 assessed as microbial doubling time; assay type: functional
Method in brief: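 Overnight LB cultures diluted to OD600 0.01 in LB and grown at 37°C. OD600 read every 20 min until stationary phase. OD600 plotted against time on a semilog scale, and doubling time taken from the slope of the straight exponential-phase segment. Value is the mean of three separate cultures ± standard deviation.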

[4] = test system: Pseudomonas aeruginosa; assay: Antimicrobial activity against Pseudomonas aeruginosa PAO1 by Etest; assay type: functional; method in brief: as §1
[5] = test system: Pseudomonas aeruginosa; assay: Antimicrobial activity against Pseudomonas aeruginosa PAO1 harboring DNA oxidative repair system deltamutT::Gm mutant gene assessed as doubling time; assay type: functional; method in brief: as §2
[6] = test system: Pseudomonas aeruginosa; assay: Antimicrobial activity against Pseudomonas aeruginosa PAO1 harboring DNA oxidative repair system deltamutM::Gm mutant gene by Etest; assay type: functional; method in brief: as §1
[7] = test system: Pseudomonas aeruginosa; assay: Antimicrobial activity against Pseudomonas aeruginosa PAO1 harboring DNA oxidative repair system […] mutant gene complemented with wild type DNA oxidative repair system mutY gene; assay type: functional, organism-based
[8] = test system: Pseudomonas aeruginosa; assay: Antimicrobial activity against Pseudomonas aeruginosa PAO1 harboring DNA oxidative repair system mutY mutant gene complemented with wild type DNA oxidative repair system mutY gene; assay type: functional, organism-based
[9] = test system: Pseudomonas aeruginosa; assay: Antimicrobial activity against Pseudomonas aeruginosa PAO1 harboring DNA oxidative repair system deltamutY::Gm mutant gene by Etest; assay type: functional; method in brief: as §1
[10] = test system: Pseudomonas aeruginosa; assay: Antimicrobial activity against Pseudomonas aeruginosa PAO1 harboring DNA oxidative repair system deltamutM::Gm mutant gene assessed as doubling time; assay type: functional; method in brief: as §2
[11] = test system: Pseudomonas aeruginosa; assay: Antimicrobial activity against Pseudomonas aeruginosa PAO1 harboring DNA oxidative repair system mutY mutant gene selected in presence of ciprofloxacin by Etest; assay type: functional
Method in brief: (§3)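 Resistant colonies picked from population-analysis plates (5% blood agar with twofold antibiotic dilutions) and passaged three times in antibiotic-free LB before Etest MIC determination. MIC is the mean of four colonies, two successive determinations per colony; PAO1 after tobramycin selection is the mean of two colonies.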

[12] = test system: Pseudomonas aeruginosa; assay: Antimicrobial activity against Pseudomonas aeruginosa PAO1 harboring DNA oxidative repair system mutT mutant gene selected in presence of Ceftazidime by Etest; assay type: functional; method in brief: as §3
[13] = test system: Pseudomonas aeruginosa; assay: Antimicrobial activity against Pseudomonas aeruginosa PAO1 harboring DNA oxidative repair system mutY mutant gene selected in presence of tobramycin by Etest; assay type: functional; method in brief: as §3
[14] = test system: Pseudomonas aeruginosa; assay: Antimicrobial activity against Pseudomonas aeruginosa PAO1 harboring DNA oxidative repair system mutT mutant gene selected in presence of tobramycin by Etest; assay type: functional; method in brief: as §3
[15] = test system: Pseudomonas aeruginosa; assay: Antimicrobial activity against Pseudomonas aeruginosa PAO1 harboring DNA oxidative repair system mutM mutant gene selected in presence of ciprofloxacin by Etest; assay type: functional; method in brief: as §3
[16] = test system: Pseudomonas aeruginosa; assay: Antimicrobial activity against Pseudomonas aeruginosa PAO1 harboring DNA oxidative repair system mutT mutant gene selected in presence of ciprofloxacin by Etest; assay type: functional; method in brief: as §3
[17] = test system: Pseudomonas aeruginosa; assay: Antimicrobial activity against Pseudomonas aeruginosa PAO1 selected in presence of tobramycin by Etest; assay type: functional; method in brief: as §3
[18] = test system: Pseudomonas aeruginosa; assay: Antimicrobial activity against Pseudomonas aeruginosa PAO1 selected in presence of ciprofloxacin by Etest; assay type: functional; method in brief: as §3
[19] = test system: Pseudomonas aeruginosa; assay: Antimicrobial activity against Pseudomonas aeruginosa PAO1 harboring DNA oxidative repair system mutM mutant gene selected in presence of Ceftazidime by Etest; assay type: functional; method in brief: as §3
[20] = test system: Pseudomonas aeruginosa; assay: Antimicrobial activity against Pseudomonas aeruginosa PAO1 selected in presence of Ceftazidime by Etest; assay type: functional; method in brief: as §3
[21] = test system: Pseudomonas aeruginosa; assay: Antimicrobial activity against Pseudomonas aeruginosa PAO1 harboring DNA oxidative repair system mutM mutant gene selected in presence of tobramycin by Etest; assay type: functional; method in brief: as §3
[22] = test system: Pseudomonas aeruginosa; assay: Antimicrobial activity against Pseudomonas aeruginosa PAO1 harboring DNA oxidative repair system mutY mutant gene selected in presence of Ceftazidime by Etest; assay type: functional; method in brief: as §3
[23] = test system: Pseudomonas aeruginosa; assay: Selectivity ratio of MIC for Pseudomonas aeruginosa PAO1 harboring DNA oxidative repair system mutT mutant gene selected in presence of tobramycin to MIC for Pseudomonas aeruginosa PAO1 harboring DNA oxidative repair system mutT mutant gene; assay type: functional
[24] = test system: Pseudomonas aeruginosa; assay: Selectivity ratio of MIC for Pseudomonas aeruginosa PAO1 harboring DNA oxidative repair system mutY mutant gene selected in presence of tobramycin to MIC for Pseudomonas aeruginosa PAO1 harboring DNA oxidative repair system mutY mutant gene; assay type: functional
[25] = test system: Pseudomonas aeruginosa; assay: Antimicrobial activity against Pseudomonas aeruginosa PAO1 harboring DNA oxidative repair system mutT mutant gene complemented with wild type DNA oxidative repair system mutT gene; assay type: functional, organism-based

SMILES	MIC [1]	Time [2]	Time [3]	MIC [4]	Time [5]	MIC [6]	Activity [7]	Activity [8]	MIC [9]	Time [10]	MIC [11]	MIC [12]	MIC [13]	MIC [14]	MIC [15]	MIC [16]	MIC [17]	MIC [18]	MIC [19]	MIC [21]	further results
C[C@H]1[C@H](NC(=O)/C(=N\OC(C)(C)C(=O)O)c2csc(N)n2)C(=O)N1S(=O)(=O)O [AZTREONAM]	1.5 µg/mL (≈ 3.44 µM)	25.7 min	26 min	1.5 µg/mL (≈ 3.44 µM)	27.7 min	1.5 µg/mL (≈ 3.44 µM)	Active	Active	1 µg/mL (≈ 2.3 µM)	27.3 min											
CC(C)(O/N=C(\C(=O)N[C@@H]1C(=O)N2C(C(=O)[O-])=C(C[n+]3ccccc3)CS[C@H]12)c1csc(N)n1)C(=O)O [CEFTAZIDIME]	2 µg/mL (≈ 3.66 µM)	25.7 min	26 min	2 µg/mL (≈ 3.66 µM)	27.7 min	1.5 µg/mL (≈ 2.74 µM)			1.5 µg/mL (≈ 2.74 µM)	27.3 min	0.47 µg/mL	18 µg/mL	0.69 µg/mL	0.38 µg/mL	0.44 µg/mL	0.44 µg/mL	0.5 µg/mL	0.44 µg/mL	26 µg/mL	0.63 µg/mL	MIC [20]: 20 µg/mL; MIC [22]: 18 µg/mL
O=C(N[C@H](CO)[C@H](O)c1ccc([N+](=O)[O-])cc1)C(Cl)Cl [CHLORAMPHENICOL]											256 µg/mL		86 µg/mL	20 µg/mL	256 µg/mL	256 µg/mL	28 µg/mL	256 µg/mL		56 µg/mL	fold change (FC) [23]: 3; fold change (FC) [24]: 2
O=C(O)c1cn(C2CC2)c2cc(N3CCNCC3)c(F)cc2c1=O [CIPROFLOXACIN]		25.7 min	26 min	0.19 µg/mL (≈ 0.573 µM)	27.7 min	0.19 µg/mL (≈ 0.573 µM)			0.19 µg/mL (≈ 0.573 µM)	27.3 min	0.75 µg/mL	0.16 µg/mL	0.16 µg/mL	0.08 µg/mL	0.88 µg/mL	0.75 µg/mL	0.32 µg/mL	0.75 µg/mL	0.13 µg/mL	0.11 µg/mL	MIC [22]: 0.17 µg/mL
CCN1CCN(C(=O)N[C@@H](C(=O)N[C@@H]2C(=O)N3[C@@H]2SC(C)(C)[C@@H]3C(=O)O)c2ccccc2)C(=O)C1=O [PIPERACILLIN]	2 µg/mL (≈ 3.86 µM)	25.7 min	26 min	2 µg/mL (≈ 3.86 µM)	27.7 min	2 µg/mL (≈ 3.86 µM)	Active	Active	2 µg/mL (≈ 3.86 µM)	27.3 min											
CN(C)[C@@H]1C(O)=C(C(N)=O)C(=O)[C@@]2(O)C(O)=C3C(=O)c4c(O)cccc4[C@@](C)(O)[C@H]3C[C@@H]12 [TETRACYCLINE]											256 µg/mL		5.5 µg/mL	4.25 µg/mL	256 µg/mL	256 µg/mL	10 µg/mL	256 µg/mL		18 µg/mL	
NC[C@H]1O[C@H](O[C@H]2[C@H](O)[C@@H](O[C@H]3O[C@H](CO)[C@@H](O)[C@H](N)[C@H]3O)[C@H](N)C[C@@H]2N)[C@H](N)C[C@@H]1O [TOBRAMYCIN]	1.5 µg/mL (≈ 3.21 µM)	25.7 min	26 min	1.5 µg/mL (≈ 3.21 µM)	27.7 min	1.5 µg/mL (≈ 3.21 µM)	Active	Active	1.5 µg/mL (≈ 3.21 µM)	27.3 min	1.37 µg/mL	2 µg/mL	3.75 µg/mL	0.9 µg/mL	1.19 µg/mL	1.25 µg/mL	6 µg/mL	1.06 µg/mL	2 µg/mL	3.5 µg/mL	Activity [25]: Active; MIC [20]: 1.75 µg/mL; MIC [22]: 2 µg/mL
